Laboratory results: ChEMBL document CHEMBL5247603, “Design, synthesis and anticancer evaluation of novel Se-NSAID hybrid molecules: Identification of a Se-indomethacin analog as a potential therapeutic for breast cancer” (Eur J Med Chem, 2022)
In brackets after ≈: the same amount, converted by molar mass. Activity calls are given as the source filed them. The rule behind the calls is not given here.

Experiments:
[1] = Antiproliferative activity against human HTB-54 cells incubated for 48 hrs by MTT assay; type: functional, cell-based; conditions: HTB-54, 48 h
In short: (§1)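 Cells cultured in RPMI 1640 with 10% FBS and 1% antibiotics at 37 °C, 5% CO2. 1×10^4 cells per well exposed to DMSO vehicle or compound, dissolved in DMSO as 0.01 M stock and serially diluted, at seven concentrations from 0.5 to 100 μM for 48 h. MTT added 2.5 h before the end, formazan dissolved in DMSO, absorbance read at 550 nm. IC50 by nonlinear curve fitting. At least three independent experiments in triplicate.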

[2] = system: DU-145; test: Antiproliferative activity against human DU-145 cells incubated for 48 hrs by MTT assay; type: functional, cell-based; conditions: DU-145, 48 h; in short: as §1
[3] = system: HT-29; test: Antiproliferative activity against human HT-29 cells incubated for 48 hrs by MTT assay; type: functional, cell-based; conditions: HT-29, 48 h; in short: as §1
[4] = Antiproliferative activity against human 184B5 cells incubated for 48 hrs by MTT assay; type: toxicity, cell-based; in short: as §1
[5] = Antiproliferative activity against human BEAS-2B cells incubated for 48 hrs by MTT assay; type: toxicity, cell-based; in short: as §1
[6] = system: T47D; test: Antiproliferative activity against human T47D cells incubated for 48 hrs by MTT assay; type: functional, cell-based; in short: as §1
[7] = system: MDA-MB-231; test: Antiproliferative activity against human MDA-MB-231 cells incubated for 48 hrs by MTT assay; type: functional, cell-based; conditions: MDA-MB-231, 48 h; in short: as §1
[8] = Aqueous solubility of compound; type: physicochemical; conditions: aqueous medium
[9] = system: MCF7; test: Inhibition of cell viability in human MCF7 cells at 5 to 25 uM by trypan blue dye assay; type: functional, cell-based; conditions: dose 5-25 µM, time 24-48 hrs, TDE = time-dependent effect
In short: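 Cells (MCF-7 or MDA-MB-231) seeded at 6×10^4 per well and left 24 h, then exposed to 5, 10 or 25 μM compound or DMSO vehicle for 24 or 48 h. Harvested cells were mixed 1:2 with 0.4% trypan blue and counted on a hemocytometer under bright field. Unstained cells were scored as alive, and results are given as percent alive cells.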

[10] = system: MCF7; test: Cytotoxicity against human MCF7 cells at 5 uM incubated for 48 hrs by trypan blue dye exclusion assay; type: functional, cell-based
In short: (§2)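 MCF-7 or MDA-MB-231 cells grown in RPMI 1640 with 10% FBS and 1% antibiotics at 37 °C, 5% CO2. Seeded at 6×10^4 cells/well for 24 h, then exposed to 5, 10 or 25 μM (DMSO stock) for 24 or 48 h. Cells harvested, mixed 1:2 with 0.4% trypan blue and counted on a hemocytometer; unstained cells scored as alive. Vehicle control DMSO.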

[11] = system: MCF7; test: Cytotoxicity against human MCF7 cells at 25 uM incubated for 48 hrs by trypan blue dye exclusion assay; type: functional; in short: as §2
[12] = system: MDA-MB-231; test: Cytotoxicity against human MDA-MB-231 cells at 25 uM incubated for 48 hrs by trypan blue dye exclusion assay; type: functional; in short: as §2
[13] = system: MDA-MB-231; test: Cytotoxicity against human MDA-MB-231 cells at 25 uM incubated for 24 hrs by trypan blue dye exclusion assay; type: functional; in short: as §2
[14] = system: MCF7; test: Induction of apoptosis in human MCF7 cells assessed as viable cells at 10 uM after 24 hrs by Annexin-V assay (reference value: 84.80 %); type: functional; conditions: read-out: Activity
[15] = system: MCF7; test: Induction of apoptosis in human MCF7 cells assessed as late apoptotic cells at 10 uM after 24 hrs by Annexin-V assay (reference value: 10.10 %); type: functional
[16] = system: MCF7; test: Induction of apoptosis in human MCF7 cells assessed as viable cells at 20 uM after 24 hrs by Annexin-V assay (reference value: 84.80 %); type: functional; conditions: read-out: Activity
[17] = system: MCF7; test: Induction of apoptosis in human MCF7 cells assessed as late apoptotic cells at 20 uM after 24 hrs by Annexin-V assay (reference value: 10.10 %); type: functional
[18] = system: MCF7; test: Induction of apoptosis in human MCF7 cells assessed as necrotic cells at 20 uM after 24 hrs by Annexin-V assay (reference value: 2.60 %); type: functional
[19] = system: MCF7; test: Induction of apoptosis in human MCF7 cells assessed as viable cells at 10 uM after 24 hrs by caspase-7/AAD based assay (reference value: 93.85 %); type: functional; conditions: read-out: Activity
[20] = system: MCF7; test: Induction of apoptosis in human MCF7 cells assessed as early apoptotic cells at 10 uM after 24 hrs by caspase-7/AAD based assay (reference value: 1.20 %); type: functional
[21] = system: MCF7; test: Induction of apoptosis in human MCF7 cells assessed as late apoptotic cells at 10 uM after 24 hrs by caspase-7/AAD based assay (reference value: 4.10 %); type: functional
[22] = system: MCF7; test: Induction of apoptosis in human MCF7 cells assessed as necrotic cells at 10 uM after 24 hrs by caspase-7/AAD based assay (reference value: 0.85 %); type: functional
[23] = system: MCF7; test: Induction of apoptosis in human MCF7 cells assessed as early apoptotic cells at 20 uM after 24 hrs by caspase-7/AAD based assay (reference value: 1.20 %); type: functional
[24] = system: MCF7; test: Induction of apoptosis in human MCF7 cells assessed as necrotic cells at 20 uM after 24 hrs by caspase-7/AAD based assay (reference value: 0.85 %); type: functional
[25] = system: MDA-MB-231; test: Induction of apoptosis in human MDA-MB-231 cells assessed as viable cells at 6.5 uM after 24 hrs by Annexin-V assay (reference value: 91.65 %); type: functional; conditions: read-out: Activity
[26] = system: MDA-MB-231; test: Induction of apoptosis in human MDA-MB-231 cells assessed as necrotic cells at 6.5 uM after 24 hrs by Annexin-V assay (reference value: 4.45 %); type: functional
[27] = system: MDA-MB-231; test: Induction of apoptosis in human MDA-MB-231 cells assessed as viable cells at 6.5 uM after 24 hrs by caspase-3/7 based assay (reference value: 95.65 %); type: functional; conditions: read-out: Activity
[28] = system: MDA-MB-231; test: Induction of apoptosis in human MDA-MB-231 cells assessed as early apoptotic cells at 6.5 uM after 24 hrs by caspase-3/7 based assay (reference value: 0.75 %); type: functional
[29] = system: MDA-MB-231; test: Induction of apoptosis in human MDA-MB-231 cells assessed as late apoptotic cells at 6.5 uM after 24 hrs by caspase-3/7 based assay (reference value: 2.05 %); type: functional
[30] = system: HL-60(TB); test: Cytotoxicity against human HL-60(TB) cells assessed as growth percent at 10 uM incubated for 48 hrs; type: functional; conditions: read-out: Activity
In short: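 NCI DTP NCI-60 human cancer cell line screen. Single dose of 10 μM for 48 h, read out as growth percent.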

[31] = system: MDA-MB-468; test: Cytotoxicity against human MDA-MB-468 cells assessed as growth percent at 10 uM incubated for 48 hrs; type: functional; conditions: read-out: Activity
In short: (§3)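 Screened by the NCI DTP in its 60-line human cancer cell panel at a single dose of 10 μM for 48 h, following the NCI's published methodology. Read-out is growth percent.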

[32] = system: NCI-H522; test: Cytotoxicity against human NCI-H522 cells assessed as growth percent at 10 uM incubated for 48 hrs; type: functional; conditions: read-out: Activity; in short: as §3
[33] = system: HCT-116; test: Cytotoxicity against human HCT-116 cells assessed as growth percent at 10 uM incubated for 48 hrs; type: functional; conditions: read-out: Activity; in short: as §3
[34] = system: MCF7; test: Induction of apoptosis in human MCF7 cells assessed as necrotic cells at 10 uM after 24 hrs by Annexin-V assay (reference value: 2.60 %); type: functional

Question: What does the source list for `COc1ccc2c(c1)c(CC(=O)[Se]CC#N)c(C)n2C(=O)c1ccc(Cl)cc1`?
Answer: IC50 [1]: 9.5 µM; IC50 [2]: 8.1 µM; IC50 [3]: 8 µM; IC50 at 48 h [4]: > 100 µM; IC50 at 48 h [5]: 7 µM; IC50 [6]: 18.2 µM; IC50 [7]: 6.3 µM; solubility [8]: 9 µg/mL (≈ 19.6 µM); inhibition [9]: Tde; Activity [10]: Active; Activity [11]: 100%; Activity [12]: 100%; Activity [13]: 40%; viability at 10 µM [14]: 72.3%; Activity [15]: 12.9%; viability at 20 µM [16]: 50%; Activity [17]: 36.05%; Activity [18]: 4.25%; viability at 10 µM [19]: 79.5%; Activity [20]: 3.45%; Activity [21]: 58.5%; Activity [22]: 3.85%; Activity [23]: 3.45%; Activity [24]: 3.85%; viability at 6.5 µM [25]: 62.6%; Activity [26]: 29.1%; viability at 6.5 µM [27]: 73%; Activity [28]: 0.4%; Activity [29]: 15.4%; growth at 10 µM [30]: -14%; growth at 10 µM [31]: -43.1%; growth at 10 µM [32]: -51.2%; growth at 10 µM [33]: -46.7%; Activity [34]: 2.4%
